How the values were obtained:
Type in all cases: functional
NCI-H522 = assay: Anticancer activity against human NCI-H522 cells after 48 hrs by sulforhodamine B assay; conditions: NCI-H522, 48 h
Summary of the method: (§1)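 Full 60-cell-line panel, compounds tested over a five-log dose range. Cells are preincubated on microtiter plates, the agent is added, and cultures run 48 h. The end point is sulphorhodamine B protein staining. GI50 is taken as the concentration giving 50% growth inhibition relative to untreated control cells.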

RXF 393 = assay: Anticancer activity against human RXF393 cells after 48 hrs by sulforhodamine B assay; conditions: RXF 393, 48 h; summary of the method: as §1
CAKI-1 = assay: Anticancer activity against human Caki1 cells after 48 hrs by sulforhodamine B assay; conditions: CAKI-1, 48 h; summary of the method: as §1
UACC-62 = assay: Anticancer activity against human UACC62 cells after 48 hrs by sulforhodamine B assay; conditions: UACC-62, 48 h
Summary of the method: (§2)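 Cells from the 60-line full panel are preincubated on microtiter plates, then treated across a five-log dose range for 48 h. Growth is read with the protein-binding dye sulforhodamine B. GI50 is the concentration giving 50% growth inhibition relative to untreated control cells.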

SK-MEL-28 = assay: Anticancer activity against human SK-MEL-28 cells after 48 hrs by sulforhodamine B assay; conditions: SK-MEL-28, 48 h; summary of the method: as §1
SF-268 [1] = assay: Anticancer activity against human SF268 cells after 48 hrs by sulforhodamine B assay; conditions: SF-268, 48 h; summary of the method: as §1
SF-539 = assay: Anticancer activity against human SF539 cells after 48 hrs by sulforhodamine B assay; conditions: SF-539, 48 h; summary of the method: as §1
IGROV-1 = assay: Anticancer activity against human IGROV1 cells after 48 hrs by sulforhodamine B assay; conditions: IGROV-1, 48 h; summary of the method: as §1
OVCAR-4 = assay: Anticancer activity against human OVCAR4 cells after 48 hrs by sulforhodamine B assay; conditions: OVCAR-4, 48 h; summary of the method: as §1
Malme-3M = assay: Anticancer activity against human MALME-3M cells after 48 hrs by sulforhodamine B assay; summary of the method: as §1
EKVX = assay: Anticancer activity against human EKVX cells after 48 hrs by sulforhodamine B assay; summary of the method: as §1
HT-29 = assay: Anticancer activity against human HT-29 cells after 48 hrs by sulforhodamine B assay; conditions: HT-29, 48 h; summary of the method: as §1
SF-268 [2] = assay: Anticancer activity against human SF268 cells assessed as cell growth at 100 uM after 48 hrs by sulforhodamine B assay relative to control; conditions: SF-268, 48 h, read-out: Activity
Summary of the method: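 Three-cell-line prescreen (NCI-H460 lung, MCF7 breast, SF 268 CNS), each preincubated on microtiter plates. The agent is added at a single concentration and cultures are incubated 48 h. Growth is read by sulphorhodamine B protein staining and reported as percent growth of treated versus untreated control cells; negative values indicate cell kill.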

SF-295 = assay: Anticancer activity against human SF295 cells after 48 hrs by sulforhodamine B assay; conditions: SF-295, 48 h; summary of the method: as §1
NCI-H226 = assay: Anticancer activity against human NCI-H226 cells after 48 hrs by sulforhodamine B assay; conditions: NCI-H226, 48 h; summary of the method: as §1
A549 = assay: Anticancer activity against human A549 cells after 48 hrs by sulforhodamine B assay; conditions: A549, 48 h; summary of the method: as §1
SNB-19 = assay: Anticancer activity against human SNB19 cells after 48 hrs by sulforhodamine B assay; conditions: SNB-19, 48 h; summary of the method: as §1
NCI-H322M = assay: Anticancer activity against human NCI-H322M cells after 48 hrs by sulforhodamine B assay; summary of the method: as §1
HCC 2998 = assay: Anticancer activity against human HCC2998 cells after 48 hrs by sulforhodamine B assay; conditions: HCC 2998, 48 h; summary of the method: as §1
CCRF-CEM = assay: Anticancer activity against human CCRF-CEM cells after 48 hrs by sulforhodamine B assay; summary of the method: as §1
U-251 = assay: Anticancer activity against human U251 cells after 48 hrs by sulforhodamine B assay; conditions: U-251, 48 h; summary of the method: as §2
KM12 = assay: Anticancer activity against human KM12 cells after 48 hrs by sulforhodamine B assay; conditions: KM12, 48 h; summary of the method: as §1
UACC-257 = assay: Anticancer activity against human UACC257 cells after 48 hrs by sulforhodamine B assay; conditions: UACC-257, 48 h; summary of the method: as §2
COLO 205 = assay: Anticancer activity against human COLO205 cells after 48 hrs by sulforhodamine B assay; conditions: COLO 205, 48 h; summary of the method: as §1
MDA-MB-435 = assay: Anticancer activity against human MDA-MB-435 cells after 48 hrs by sulforhodamine B assay; conditions: MDA-MB-435, 48 h; summary of the method: as §1
NCI-H460 = assay: Anticancer activity against human NCI-H460 cells after 48 hrs by sulforhodamine B assay; conditions: NCI-H460, 48 h; summary of the method: as §1
TK-10 = assay: Anticancer activity against human TK10 cells after 48 hrs by sulforhodamine B assay; conditions: TK-10, 48 h; summary of the method: as §2

Fc1cc(C2=Nn3c(nnc3-c3cc(F)c(Cl)cc3Cl)SC2)c(Cl)cc1Cl showed a GI50 (NCI-H522) of 24.2 µM, a GI50 (RXF 393) of 23.2 µM and a GI50 (CAKI-1) of 20.6 µM. It also gave a GI50 (UACC-62) of 13.3 µM, a GI50 (SK-MEL-28) of 21.5 µM and a GI50 (SF-268 [1]) of 18.5 µM. The GI50 (SF-539) was 18.9 µM, the GI50 (IGROV-1) was 29.8 µM and the GI50 (OVCAR-4) was 34.5 µM. It also gave a GI50 (Malme-3M) of 28.4 µM, a GI50 (EKVX) of 24.6 µM and a GI50 (HT-29) of 20.1 µM. For the same molecule, the growth at 100 µM (SF-268 [2]) was 26%, the GI50 (SF-295) was 20.3 µM and the GI50 (NCI-H226) was 14.9 µM. For the same molecule, the GI50 (A549) was 23.7 µM, the GI50 (SNB-19) was 22.7 µM and the GI50 (NCI-H322M) was 29.1 µM. It also gave a GI50 (HCC 2998) of 31.6 µM, a GI50 (CCRF-CEM) of 22 µM and a GI50 (U-251) of 20.4 µM. For the same molecule, the GI50 (KM12) was 28.5 µM, the GI50 (UACC-257) was 30.2 µM and the GI50 (COLO 205) was 19 µM. It also gave a GI50 (MDA-MB-435) of 27.8 µM, a GI50 (NCI-H460) of 17.6 µM and a GI50 (TK-10) of 37.4 µM.

— ChEMBL document CHEMBL1154616, “Synthesis and antitumor activity studies of some new fused 1,2,4-triazole derivatives carrying 2,4-dichloro-5-fluorophenyl moiety” (Eur J Med Chem, 2009)
